Measurements from PMC4184708 (Pharmacology Research & Perspectives, 2014).

Assays:
[1] = Acetaminophen deconvolution profiles and rate of gastric emptying; assay type: in vivo, male Sprague–Dawley rats; details: rats, deconvolution profile, after 30 min
[2] = Pharmacokinetics of acetaminophen; assay type: in vivo, male Sprague–Dawley rats; details: rats
[3] = Paracellular flux: A–B transport of [14C]-mannitol across Caco-2 cell monolayers; assay type: in vitro ADME; details: human
[4] = Pharmacokinetics of vigabatrin after iv or oral administration to rats; assay type: in vivo, male Sprague–Dawley rats
Caco-2 cells = experiment: Apical vigabatrin uptake in Caco-2 cells; assay type: in vitro ADME, human
Summary of the method: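 Caco-2 cells (passages 10–18) were seeded at 8.9·10^4 cells cm−2 in 24-well plates and used 6 days post seeding. Low fat infant formula: 150 mg mL−1 was incubated 15 min at 37°C, centrifuged 15 min at 18000g and 4°C, and the supernatant was re-spun to remove lipids. Uptake rate is in nmol min−1 cm−2; n = 3–4.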

Caco-2 cell monolayers = experiment: Transepithelial apical to basolateral; assay type: in vitro ADME, human; details: Caco-2 monolayers, NaCl-reduced HBSS versus HBSS
Summary of the method: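 Caco-2 cells (passages 10–18) were seeded at 8.9·10^4 cells cm−2 on 1.12 cm2 polycarbonate inserts (0.4 μm) and run 20 days post seeding, with TEER monitored. 1.0 mmol/L test compound was applied apically, alone or with amino acid or dipeptide inhibitors (35.0–152.5 mmol/L) in NaCl-reduced HBSS (mannitol to 270–310 mOsmol L−1), or with low fat infant formula 150 mg mL−1 in water. Controls were in HBSS and NaCl-reduced HBSS.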

Absorption rate constant = assay type: in vivo, male Sprague–Dawley rats; details: rats
[5] = oral coadministration with 120 mg kg^−1 acetaminophen
[6] = rats, vigabatrin 1.0 mg kg^−1 PO, formulation 1, dietary component none
[7] = rats, vigabatrin 1.0 mg kg^−1 PO, formulation 5, with Sar 200 mg kg^−1
[8] = rats, vigabatrin 1.0 mg kg^−1 PO, formulation 6, with BCH 200 mg kg^−1
[9] = rats, vigabatrin 10 mg kg^−1 PO, formulation 7, dietary component none
[10] = rats, vigabatrin 10 mg kg^−1 PO, formulation 10, with Sar 200 mg kg^−1

Question: What does the source list for `CC(=O)Nc1ccc(O)cc1` [acetaminophen]?
Answer: cumulative fraction of acetaminophen absorbed [1]: about 90%; AUC(0-inf) ([2]; male, Sprague-Dawley, rat, plasma, iv, 120 mg/kg, AUC0–∞, acetaminophen 120 mg kg^−1 iv, formulation 00, dietary component none): 155000 ± 4000 ng·h/mL; k el ([2]; male, Sprague-Dawley, rat, plasma, iv, 120 mg/kg, ke, acetaminophen 120 mg kg^−1 iv, formulation 00, dietary component none): 0.000306 s⁻¹; Fabs ([2]; acetaminophen 120 mg kg^−1 iv, formulation 00, dietary component none): 100 ± 3%

Question: Which Papp [3] does the source give for `OC[C@@H](O)[C@@H](O)[C@H](O)[C@H](O)CO` [mannitol, D-[1-^14C]-mannitol] here?
Answer: 0.16 ×10⁻⁶ cm/s

Question: For `NC1(C(=O)O)CC2CCC1C2` (stereo not drawn) [BCH, 2-amino-2-norbornanecarboxylic acid], which “effect on the pharmacokinetic parameters of vigabatrin absorption” value ([4]; rats, oral administration of 1.0 mg kg^−1 vigabatrin) is on record?
Answer: did not significantly alter

Question: Which “effect on Cmax of acetaminophen” value [2, 5] does the source give for `CNCC(=O)O` [Sar, sarcosine] here?
Answer: did not alter

Question: What about the “effect on tmax of acetaminophen” value [2, 5] of the same compound?
Answer: did not alter

Question: What about the “effect on tmax of vigabatrin” value ([4]; rats, oral coadministration with 1.0 and 10.0 mg kg^−1 vigabatrin) of the same compound?
Answer: significant prolonging effect

Question: And the “effect on Cmax of vigabatrin” value ([4]; rats, oral coadministration with vigabatrin)?
Answer: significantly decreased

Question: What does the source list for `C=CC(N)CCC(=O)O` (stereo not drawn) [vigabatrin]?
Answer: apical vigabatrin uptake rate (Caco-2 cells; apical pH 6.0, control): 1.01 ± 0.11 nmol min^−1 cm^−2; apical vigabatrin uptake rate (Caco-2 cells; apical pH 6.0, in the presence of Gly-Gly): 0.48 ± 0.07 nmol min^−1 cm^−2; apical vigabatrin uptake rate (Caco-2 cells; apical pH 6.0, in the presence of low fat infant formula): 0.53 ± 0.09 nmol min^−1 cm^−2; apical vigabatrin uptake rate (Caco-2 cells; apical pH 7.4, control): 0.31 ± 0.04 nmol min^−1 cm^−2; apical vigabatrin uptake rate (Caco-2 cells; apical pH 7.4, in the presence of Gly-Gly): 0.25 ± 0.03 nmol min^−1 cm^−2; apical vigabatrin uptake rate (Caco-2 cells; apical pH 7.4, in the presence of low fat infant formula): 0.28 ± 0.06 nmol min^−1 cm^−2; clearance ([4]; male, Sprague-Dawley, rat, plasma, iv, 1 mg/kg): 7.1 mL/min/kg; AUC(0-inf) ([4]; male, Sprague-Dawley, rat, plasma, po, 10 mg/kg, AUC0–∞, rats, vigabatrin 10 mg kg^−1 PO, formulation 7, dietary component none): 17800 ± 808 ng·h/mL; Cmax ([4]; male, Sprague-Dawley, rat, plasma, po, 10 mg/kg, Cmax, rats, vigabatrin 10 mg kg^−1 PO, formulation 7, dietary component none): 13600 ± 953 ng/mL; k el ([4]; male, Sprague-Dawley, rat, plasma, po, 10 mg/kg, ke, rats, vigabatrin 10 mg kg^−1 PO, formulation 7, dietary component none): 0.000194 s⁻¹; Tmax ([4]; male, Sprague-Dawley, rat, plasma, po, 10 mg/kg, tmax, median [Q1, Q3], rats, vigabatrin 10 mg kg^−1 PO, formulation 7, dietary component none): 19.8 min; time of maximal plasma concentration (Cmax) after oral administration ([4]; rats, oral administration of 1.0 or 10.0 mg kg^−1 vigabatrin): 0.25 to 0.33 h; CL [4, 6]: 9.68 ± 0.5 mL/min/kg; Fabs [4, 6]: 72 ± 4%; CL [4, 7]: 9.53 ± 0.383 mL/min/kg; Fabs [4, 7]: 73 ± 3%; CL [4, 8]: 9.13 ± 0.333 mL/min/kg; Fabs [4, 8]: 76 ± 3%; Fabs ([4]; rats, vigabatrin 1.0 mg kg^−1 iv, formulation 0, dietary component none): 100%; CL [4, 9]: 9.45 ± 0.4 mL/min/kg; Fabs [4, 9]: 74 ± 3%; CL [4, 10]: 10.6 ± 0.533 mL/min/kg; Fabs [4, 10]: 66 ± 3%; transport of vigabatrin in the apical to basolateral direction (Caco-2 cell monolayers): unaffected; ka (Absorption rate constant; vigabatrin 1 mg kg^−1, DC fitted to eq. 9, with Low fat milk): 5.2 ± 0.3; ka (Absorption rate constant; vigabatrin 1 mg kg^−1, DC fitted to eq. 9, with Milk): 5.3 ± 0.9; ka (Absorption rate constant; vigabatrin 1 mg kg^−1, DC fitted to eq. 9, with Sar): 2.9 ± 0.2; ka (Absorption rate constant; vigabatrin 1 mg kg^−1, PC fitted to eq. 10, with Low fat milk): 2.6 ± 0.1; ka (Absorption rate constant; vigabatrin 1 mg kg^−1, PC fitted to eq. 10, with Milk): 2.8 ± 0.3; ka (Absorption rate constant; vigabatrin 1 mg kg^−1, PC fitted to eq. 10, with Sar): 1.6 ± 0.1; ka (Absorption rate constant; vigabatrin 1 mg kg^−1, deconvolution curve (DC) fitted to eq. 9, Control): 7.9 ± 1.9; ka (Absorption rate constant; vigabatrin 10 mg kg^−1, DC fitted to eq. 9, with Low fat milk): 5.0 ± 0.3; ka (Absorption rate constant; vigabatrin 10 mg kg^−1, DC fitted to eq. 9, with Milk): 4.1 ± 0.5; ka (Absorption rate constant; vigabatrin 10 mg kg^−1, DC fitted to eq. 9, with Sar): 3.2 ± 0.2; ka (Absorption rate constant; vigabatrin 10 mg kg^−1, PC fitted to eq. 10, with Low fat milk): 2.6 ± 0.1; ka (Absorption rate constant; vigabatrin 10 mg kg^−1, PC fitted to eq. 10, with Milk): 2.6 ± 0.3; ka (Absorption rate constant; vigabatrin 10 mg kg^−1, PC fitted to eq. 10, with Sar): 1.7 ± 0.1; ka (Absorption rate constant; vigabatrin 10 mg kg^−1, deconvolution curve (DC) fitted to eq. 9, Control): 8.1 ± 2.3
